The IC50 is the midpoint of a concentration-inhibition curve. A higher IC50 goes with weaker potency.

Common to all, as to format: functional, cell-based
The subject of one experiment is HepG2. The experiment can be described thus: Cytotoxicity against human HepG2 cells after 72 hrs by MTT assay. The settings on record: HepG2, 72 h. In short, it runs like this:
(§1)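 Cells seeded in 96-well plates and grown 24 h at 37 °C, 5% CO2, then exposed to test compound at five concentrations for 72 h. MTT (0.5 mg/mL in PBS) added, 4 h at 37 °C. Medium replaced with DMSO, shaken 3 min to dissolve formazan, optical density read at 544 nm. 5-Fluorouracil as positive control.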

Experiment [1] in a line: Cytotoxicity against human HCT8 cells after 72 hrs by MTT assay. As to conditions: HCT-8, 72 h. An outline of the steps: as §1
In another experiment the test system is A549. Kind of experiment: Cytotoxicity against human A549 cells after 72 hrs by MTT assay. As to conditions: A549, 72 h. An outline of the steps: as §1
In general terms: Formazan colour is commonly taken as a measure of viable cells.

The nature of experiment [2]: Cytotoxicity against human Bel7402 cells after 72 hrs by MTT assay. The settings on record: Bel-7402, 72 h. In short, it runs like this: as §1

For `CC(C)=CCc1c(O)cc(CO)cc1O`, the 50% inhibitory concentration (IC50) in the experiment on HepG2 was 15.8 µM; in experiment [1], 11.4 µM; in the experiment on A549 it was 20.1 µM; in experiment [2], 7.69 µM.
Consider `CC1(C)C=Cc2c(cc3c(c2O)C(=O)OC3)O1`, for which the IC50 is 37 µM with HepG2, 24.1 µM in experiment [1], greater than 40 µM with A549 and greater than 40 µM in experiment [2].
Take `CC1(C)C=Cc2c(O)cc(CO)cc2O1`: the concentration for half-maximal inhibition (IC50) with HepG2 is 17.3 µM; in experiment [1] it was greater than 40 µM; with A549, 36.3 µM; in experiment [2], greater than 40 µM.
`O=c1[nH]cc(F)c(=O)[nH]1` [FLUOROURACIL]: the half-maximal inhibitory concentration (IC50) is 16.4 µM in the experiment on HepG2, 6.3 µM in experiment [1], 14.2 µM in the experiment with A549 and 10.1 µM in experiment [2].
On the same counts, the results for `CC(C)(O)CCc1c(O)cc(CO)cc1O` are 17.8 µM, greater than 40 µM, greater than 40 µM and greater than 40 µM.

For the origin of these results see ChEMBL document CHEMBL3608271, “New phenolic compounds from the seeds of Nigella glandulifera and their inhibitory activities against human cancer cells” (Bioorg Med Chem Lett, 2015).
